Compounds with a hit are over-represented: about 2.7% of the library has one in this group of screens.
OXTR ag: agonists of human oxytocin receptor. 320,000 tested, 0.32% active. activation, % at 3 µM. P30559. CHO-OTR cells, Fluo-8 calcium fluorescence; normalized: DMSO 0%, oxytocin 100%;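 active = activation above the mean of all tested compounds plus 3 SD, cutoff set per screening run, cut at about 20% in these data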;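 note: peak over basal fluorescence ratio from a 100 s FLIPR kinetic read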
V1aR counter: activates human V1a receptor in oxytocin agonist counter-screen; activation, % at 3 µM; AID 2797; CHO-V1R cells, Fluo-8 calcium fluorescence, agonist mode; 0% DMSO, 100% 3 nM vasopressin; 320,000 tested, 0.25% active;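 active = activation above the mean activation of all tested compounds plus 3 SD, per screening run, cut at about 20% in these data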;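 note: signal is peak over basal fluorescence ratio across a 100 second FLIPR read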
Target sequence (P37288 whole entry, looked up): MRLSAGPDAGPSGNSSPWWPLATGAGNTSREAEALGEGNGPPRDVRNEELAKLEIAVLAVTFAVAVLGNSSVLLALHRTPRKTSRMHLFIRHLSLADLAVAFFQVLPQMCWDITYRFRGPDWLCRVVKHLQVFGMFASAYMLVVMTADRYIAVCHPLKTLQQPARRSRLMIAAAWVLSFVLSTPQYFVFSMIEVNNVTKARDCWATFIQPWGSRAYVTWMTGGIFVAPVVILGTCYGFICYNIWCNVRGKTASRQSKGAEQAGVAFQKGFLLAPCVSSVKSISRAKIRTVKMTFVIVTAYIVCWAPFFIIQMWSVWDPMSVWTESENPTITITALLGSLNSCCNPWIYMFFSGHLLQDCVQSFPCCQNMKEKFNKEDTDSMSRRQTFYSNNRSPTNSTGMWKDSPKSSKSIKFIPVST
CHO parental Ca: counter-screen for OX1R antagonists: effect in parental CHO cells | parental CHO-K1, ATP-induced calcium, Fluo-8 fluorescence | inhibition, % at 5.6 µM | 330,000 tested, 0.63% active;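 active = inhibition above that plate's mean sample inhibition plus 3 SD, cut at about 26% in these data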;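 note: 0% = ATP-challenged DMSO wells and 100% = DMSO wells without ATP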
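Material: parental CHO cells / Compound: single nominal dose of 5.6 µM per compound / Signal: Fluo-8 fluorescence / Replicates: singlicate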
OXTR potentiator: human OXTR potentiation; P30559; CHO-OTR cells, Fluo-8 calcium fluorescence, potentiator mode; 0% = oxytocin EC15, 100% = EC100; activation, % at 3 µM; 320,000 tested, 0.061% active;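 active = activation above that plate's cutoff, the mean activation of tested compounds plus 3 SD, cut at about 6.6% in these data, passing the limit was not always enough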;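 note: 100% uses oxytocin at 75 nM as the full agonist control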
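Assay system: CHO cell line stably expressing human OTR | Also added: Oxytocin at about EC15, sub-maximal agonist stimulus | Times: Compound 6 min at room temperature before oxytocin, 100 s read | Measured by: Fluo-8 intracellular calcium fluorescence, ex 470-495, em 515-575 nm | Controls: EC15 oxytocin alone as 0%, 75 nM oxytocin as 100%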
OX1R antag-1: human HCRTR1 antagonism; O43613; CHO/OX1R cells, Fluo-8 calcium fluorescence, orexin A; inhibition, % at 5 µM; 330,000 tested, 0.43% active; AID 434989;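 active = inhibition above its plate's threshold, mean inhibition of all tested compounds on the plate plus 3 SD, cut at about 37% in these data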;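 note: 0% = orexin A challenge wells and 100% = SB-334867-A antagonist wells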
OX1R antag-2: blocks the human orexin 1 receptor; OX1R-expressing cells, FRET antagonist read-out; inhibition, % at 6.6 µM; AID 485270; 330,000 tested, 1.8% active; in the data active = inhibition mostly above about 38%, no sharp cut-off; inactive = mostly below about 40%;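 note: 0% = agonist challenge alone and 100% = reference antagonist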
Starred values were filed as active, the others as inactive; x = no result shown; + = active, no number.

SMILES	OXTR ag	V1aR counter	CHO parental Ca	OXTR potentiator	OX1R antag-1	OX1R antag-2
Cc1ccc(C(=O)OCC(=O)c2c[nH]c3ccccc23)cc1	1	0	0	-10	-12	10
Cc1cc2ccccc2n2c(SCC(=O)N3CCc4ccccc4C3)nnc12	-1	1	-26	-9	26	73*
O=C(Nc1ccc2c(c1)OCO2)C(=O)c1c[nH]c2ccccc12	18	4	30	-13	-1	2
COCCNC(=O)/C(C#N)=C/c1ccc(N2CCOCC2)o1	6	10	5	-6	5	62
O=C(c1cc(COc2cccc3cnccc23)on1)N1CCCC(CCCO)C1 (centres undefined)	15	16	59*	-16	26	51
COCCCn1c(=NC(=O)c2ccncc2)c(C#N)cc2c(=O)n3cccc(C)c3nc21	-1	0	-7	-5	-15	41*
CCCCn1c(N)c(N(CC(C)C)C(=O)c2cc3c(s2)CCCCC3)c(=O)[nH]c1=O	-1	0	-13	-1	-14	13
Cc1c(C(=O)OCc2nc3ccsc3c(=O)[nH]2)oc2ccccc12	0	0	-21	-5	1	49*
NC(=O)c1ccsc1NC(=O)c1ccc([N+](=O)[O-])o1	1	0	-4	-4	32	34*
COc1ccccc1C(=O)Nc1cccc2c1CCCC2	-2	-1	-19	-7	-5	27*
Cc1c(C(=O)Nc2ccncc2)sc2nc(-c3ccc(F)cc3)cn12	9	7	77*	-8	-5	13
CCOC(=O)c1c(C)[nH]c(C)c1C(=O)COC(=O)Cc1n[nH]c(=O)c2ccccc12	0	0	-8	3	18	3
CCOc1ccc([C@@H]2CC=C(C(=O)O)[C@H](c3ccc(Cl)cc3)N2S(=O)(=O)c2ccc(C)cc2)cc1	-2	7	-2	-11	-5	35
COc1ccc(NC(=O)C2=CCN(S(=O)(=O)c3ccccc3)CC2)cc1OC	-1	0	-13	-9	-13	9
O=C(c1ccc2c3c(cccc13)C(=O)N(O)C2=O)N1CCCCC1	0	0	-3	-6	7	72*
O=C(NNC(=O)c1cccc([N+](=O)[O-])c1)c1ccncc1	0	0	-6	9	-5	46*
CC1(C)N=C(N)N=C(N)N1c1ccc(Oc2ccc(Cl)cc2)c(Cl)c1	0	0	-7	-5	-35	-7
CC(OC(=O)c1cc(S(=O)(=O)N2CCOCC2)ccc1Br)C(=O)N1CCOCC1 (centres undefined)	0	-1	-19	-6	-11	0
O=C(Cc1ccc(S(=O)(=O)N2CCOCC2)s1)NCCc1ccc(F)cc1	0	0	-18	-7	-6	3
CCOC(=O)C1=C(C)Nc2ccccc2N=C1NC(=O)c1oc2ccccc2c1COC	-2	0	-6	-5	-13	30*
Cc1ccc([C@@H]2CC=C(C(=O)O)[C@H](c3ccc(F)cc3)N2S(=O)(=O)c2ccccc2C)cc1	-1	0	-8	-8	0	57*
CCCC(=NC(C)CC)C1=C(O)CC(c2ccccc2)CC1=O (centres undefined)	-2	-1	-25	-15	-16	-1
CCOC(=O)C1=C(C)N(C[C@@H]2CC[C@@H](Cc3ccc(-c4ccccc4)cc3)O2)C(=O)NC1c1ccc(-c2ccccc2)cc1 (some centres undefined)	x	x	2	x	6	6
O=[N+]([O-])c1cc2c(cc1/C=N/n1cnnc1)OCO2	0	0	-6	-2	6	77*
COC(=O)c1c(NC(=O)CC2SC(N)=NC2=O)sc2c1CCC(C(C)(C)C)C2 (centres undefined)	0	1	-2	-5	-10	14
O=C(Nc1ccc(N2CCN(C(=O)c3ccco3)CC2)c(Cl)c1)c1cc2ccccc2o1	2	4	36*	-18	18	72*
Cc1cc(O)cc(C)c1Cl	0	2	-7	-13	-10	12
Cc1oc2c(c1C(=O)c1ccccc1)C(=O)C(=O)c1ccccc1-2	1	1	-16	-13	5	+
